{"source": "ChEMBL document CHEMBL1155226", "about": "“Design, synthesis, and structure-activity relationship of a novel series of 2-aryl 5-(4-oxo-3-phenethyl-2-thioxothiazolidinylidenemethyl)furans as HIV-1 entry inhibitors” (J Med Chem, 2009)", "key": {"[1]": {"test": "Selectivity index, ratio of CC50 for human MT2 cells to EC50 for HIV1 3B replication in human MT2 cells exposed to light", "assay_type": "toxicity, cell-based", "conditions": "read-out: Ratio CC50/EC50"}, "[2]": {"tested_on": "Human immunodeficiency virus 1", "test": "Antiviral activity against HIV1 3B replication in human MT2 cells under dark condition assessed as inhibition of p24 production after 4 days by ELISA", "conditions": "Human immunodeficiency virus 1, 3B, MT2, 96 h"}, "[3]": {"tested_on": "Human immunodeficiency virus 1", "test": "Antiviral activity against HIV1 isolate 94UG103 replication in human PBMC assessed as inhibition of p24 production after 7 days by ELISA", "conditions": "Human immunodeficiency virus 1, isolate 94UG103, 168 h"}, "[4]": {"tested_on": "MT2", "test": "Cytotoxicity against human MT2 cells after 4 days by XTT assay", "assay_type": "cell-based", "conditions": "mt2, 96 h", "summary_of_the_method": "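Graded compound concentrations mixed with equal volume of MT-2 cells (5×10^5/mL), 37 °C for 4 days. XTT (1 mg/mL) with 0.02 μM phenazine methosulphate added, absorbance at 450 nm read after 4 h; CC50 calculated with CalcuSyn.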"}, "[5]": {"tested_on": "Human immunodeficiency virus 1", "test": "Antiviral activity against HIV1 3B replication in human MT2 cells exposed to light assessed as inhibition of p24 production after 4 days by ELISA", "conditions": "Human immunodeficiency virus 1, 3B, MT2, 96 h"}}, "data": [{"smiles": "O=C(O)c1cccc(-c2ccc(/C=C3\\SC(=S)N(CCc4ccccc4)C3=O)o2)c1", "values": [{"measurement": "selectivity ratio", "setting": "[1]", "result": 440}, {"measurement": "EC50", "setting": "[2]", "result": 98, "unit": "nM"}, {"measurement": "EC50", "setting": "[3]", "result": 74, "unit": "nM"}, {"measurement": "CC50", "setting": "[4]", "result": 19.4, "unit": "µM"}, {"measurement": "EC50", "setting": "[5]", "result": 44, "unit": "nM"}]}, {"smiles": "COc1ccc(-c2ccc(/C=C3\\SC(=S)N(CCc4ccccc4)C3=O)o2)cc1C(=O)O", "values": [{"measurement": "selectivity ratio", "setting": "[1]", "result": 22}, {"measurement": "EC50", "setting": "[2]", "result": 266, "unit": "nM"}, {"measurement": "EC50", "setting": "[3]", "result": 2230, "unit": "nM"}, {"measurement": "CC50", "setting": "[4]", "result": 28.7, "unit": "µM"}, {"measurement": "EC50", "setting": "[5]", "result": 1300, "unit": "nM"}]}, {"smiles": "Cc1c(C(=O)O)cncc1-c1ccc(/C=C2\\SC(=S)N(CCc3ccccc3)C2=O)o1", "values": [{"measurement": "selectivity ratio", "setting": "[1]", "result": 202}, {"measurement": "EC50", "setting": "[2]", "result": 538, "unit": "nM"}, {"measurement": "EC50", "setting": "[3]", "result": 4040, "unit": "nM"}, {"measurement": "CC50", "setting": "[4]", "result": 78.9, "unit": "µM"}, {"measurement": "EC50", "setting": "[5]", "result": 390, "unit": "nM"}]}, {"smiles": "O=C(O)c1cccc(-c2ccc(/C=C3\\SC(=S)N(CCc4ccccc4)C3=O)o2)c1Cl", "values": [{"measurement": "selectivity ratio", "setting": "[1]", "result": 105}, {"measurement": "EC50", "setting": "[2]", "result": 78, "unit": "nM"}, {"measurement": "EC50", "setting": "[3]", "result": 33, "unit": "nM"}, {"measurement": "CC50", "setting": "[4]", "result": 6.73, "unit": "µM"}, {"measurement": "EC50", "setting": "[5]", "result": 64, "unit": "nM"}]}, {"smiles": "CCc1ccc(-c2ccc(/C=C3\\SC(=S)N(CCc4ccccc4)C3=O)o2)cc1C(=O)O", "values": [{"measurement": "selectivity ratio", "setting": "[1]", "result": 215}, {"measurement": "EC50", "setting": "[2]", "result": 30, "unit": "nM"}, {"measurement": "EC50", "setting": "[3]", "result": 177, "unit": "nM"}, {"measurement": "CC50", "setting": "[4]", "result": 17.4, "unit": "µM"}, {"measurement": "EC50", "setting": "[5]", "result": 81, "unit": "nM"}]}, {"smiles": "O=C(O)c1cc(-c2ccc(/C=C3\\SC(=S)N(CCc4ccccc4)C3=O)o2)cnc1Br", "values": [{"measurement": "selectivity ratio", "setting": "[1]", "result": 40}, {"measurement": "EC50", "setting": "[2]", "result": 227, "unit": "nM"}, {"measurement": "EC50", "setting": "[3]", "result": 353, "unit": "nM"}, {"measurement": "CC50", "setting": "[4]", "result": 5.53, "unit": "µM"}, {"measurement": "EC50", "setting": "[5]", "result": 268, "unit": "nM"}]}, {"smiles": "O=C(O)c1cc(-c2ccc(/C=C3\\SC(=S)N(CCc4ccccc4)C3=O)o2)ccc1O", "values": [{"measurement": "selectivity ratio", "setting": "[1]", "result": 12}, {"measurement": "EC50", "setting": "[2]", "result": 261, "unit": "nM"}, {"measurement": "EC50", "setting": "[3]", "result": 2660, "unit": "nM"}, {"measurement": "CC50", "setting": "[4]", "result": 14.8, "unit": "µM"}, {"measurement": "EC50", "setting": "[5]", "result": 1280, "unit": "nM"}]}, {"smiles": "Cc1c(C(=O)O)cccc1-c1ccc(/C=C2\\SC(=S)N(CCc3ccccc3)C2=O)o1", "values": [{"measurement": "selectivity ratio", "setting": "[1]", "result": 624}, {"measurement": "EC50", "setting": "[2]", "result": 92, "unit": "nM"}, {"measurement": "EC50", "setting": "[3]", "result": 648, "unit": "nM"}, {"measurement": "CC50", "setting": "[4]", "result": 26.8, "unit": "µM"}, {"measurement": "EC50", "setting": "[5]", "result": 43, "unit": "nM"}]}, {"smiles": "O=C(O)c1cc(-c2ccc(/C=C3\\SC(=S)N(CCc4ccccc4)C3=O)o2)ccc1Br", "values": [{"measurement": "selectivity ratio", "setting": "[1]", "result": 10}, {"measurement": "EC50", "setting": "[2]", "result": 158, "unit": "nM"}, {"measurement": "EC50", "setting": "[3]", "result": 165, "unit": "nM"}, {"measurement": "CC50", "setting": "[4]", "result": 3.29, "unit": "µM"}, {"measurement": "EC50", "setting": "[5]", "result": 317, "unit": "nM"}]}, {"smiles": "O=C(O)c1cncc(-c2ccc(/C=C3\\SC(=S)N(CCc4ccccc4)C3=O)o2)c1", "values": [{"measurement": "selectivity ratio", "setting": "[1]", "result": 915}, {"measurement": "EC50", "setting": "[2]", "result": 71, "unit": "nM"}, {"measurement": "EC50", "setting": "[3]", "result": 442, "unit": "nM"}, {"measurement": "CC50", "setting": "[4]", "result": 38.4, "unit": "µM"}, {"measurement": "EC50", "setting": "[5]", "result": 42, "unit": "nM"}]}, {"smiles": "O=C(O)c1cc(-c2ccc(/C=C3\\SC(=S)N(CCc4ccccc4)C3=O)o2)ccc1Cl", "values": [{"measurement": "selectivity ratio", "setting": "[1]", "result": 330}, {"measurement": "EC50", "setting": "[2]", "result": 17, "unit": "nM"}, {"measurement": "EC50", "setting": "[3]", "result": 73, "unit": "nM"}, {"measurement": "CC50", "setting": "[4]", "result": 16.8, "unit": "µM"}, {"measurement": "EC50", "setting": "[5]", "result": 51, "unit": "nM"}]}, {"smiles": "O=C(O)c1cc(-c2ccc(/C=C3\\SC(=S)N(CCc4ccccc4)C3=O)o2)cnc1Cl", "values": [{"measurement": "selectivity ratio", "setting": "[1]", "result": 165}, {"measurement": "EC50", "setting": "[2]", "result": 1010, "unit": "nM"}, {"measurement": "EC50", "setting": "[3]", "result": 598, "unit": "nM"}, {"measurement": "CC50", "setting": "[4]", "result": 38.4, "unit": "µM"}, {"measurement": "EC50", "setting": "[5]", "result": 232, "unit": "nM"}]}, {"smiles": "Cc1ccc(-c2ccc(/C=C3\\SC(=S)N(CCc4ccccc4)C3=O)o2)cc1C(=O)O", "values": [{"measurement": "selectivity ratio", "setting": "[1]", "result": 426}, {"measurement": "EC50", "setting": "[2]", "result": 31, "unit": "nM"}, {"measurement": "EC50", "setting": "[3]", "result": 70, "unit": "nM"}, {"measurement": "CC50", "setting": "[4]", "result": 42.1, "unit": "µM"}, {"measurement": "EC50", "setting": "[5]", "result": 99, "unit": "nM"}]}, {"smiles": "O=C(O)c1cccc(-c2ccc(/C=C3\\SC(=S)N(CCc4ccccc4)C3=O)o2)c1F", "values": [{"measurement": "selectivity ratio", "setting": "[1]", "result": 835}, {"measurement": "EC50", "setting": "[2]", "result": 59, "unit": "nM"}, {"measurement": "EC50", "setting": "[3]", "result": 801, "unit": "nM"}, {"measurement": "CC50", "setting": "[4]", "result": 78.3, "unit": "µM"}, {"measurement": "EC50", "setting": "[5]", "result": 94, "unit": "nM"}]}, {"smiles": "O=C(O)c1cc(-c2ccc(/C=C3\\SC(=S)N(CCc4ccccc4)C3=O)o2)ccc1F", "values": [{"measurement": "selectivity ratio", "setting": "[1]", "result": 380}, {"measurement": "EC50", "setting": "[2]", "result": 291, "unit": "nM"}, {"measurement": "EC50", "setting": "[3]", "result": 246, "unit": "nM"}, {"measurement": "CC50", "setting": "[4]", "result": 27, "unit": "µM"}, {"measurement": "EC50", "setting": "[5]", "result": 71, "unit": "nM"}]}]}
